Measured values as given in ChEMBL document CHEMBL3745654, “N-Alkylated arylsulfonamides of (aryloxy)ethyl piperidines: 5-HT(7) receptor selectivity versus multireceptor profile” (Bioorg Med Chem, 2016).
The source made the active and inactive calls. The calls are words filed in the database; no cut-off is given here.

Key:
Mus musculus [1] = test: Toxicity in Swiss albino mouse assessed as effect on spontaneous locomotor activity at 1.25 mg/kg, ip dosed 60 mins before test measured after 2 to 6 mins; assay type: organism-based; settings: in vivo
[2] = biological target: 5-hydroxytryptamine receptor 2A (Homo sapiens, UniProt P28223); test: Antagonist activity at human 5-HT2A receptor expressed in HEK293 cells assessed as inhibition of serotonin-induced inositol-1-phosphate accumulation at 1 uM after 30 mins by HTRF assay; assay type: functional, cell-based
5-hydroxytryptamine receptor 2A, sequence (P28223 whole entry): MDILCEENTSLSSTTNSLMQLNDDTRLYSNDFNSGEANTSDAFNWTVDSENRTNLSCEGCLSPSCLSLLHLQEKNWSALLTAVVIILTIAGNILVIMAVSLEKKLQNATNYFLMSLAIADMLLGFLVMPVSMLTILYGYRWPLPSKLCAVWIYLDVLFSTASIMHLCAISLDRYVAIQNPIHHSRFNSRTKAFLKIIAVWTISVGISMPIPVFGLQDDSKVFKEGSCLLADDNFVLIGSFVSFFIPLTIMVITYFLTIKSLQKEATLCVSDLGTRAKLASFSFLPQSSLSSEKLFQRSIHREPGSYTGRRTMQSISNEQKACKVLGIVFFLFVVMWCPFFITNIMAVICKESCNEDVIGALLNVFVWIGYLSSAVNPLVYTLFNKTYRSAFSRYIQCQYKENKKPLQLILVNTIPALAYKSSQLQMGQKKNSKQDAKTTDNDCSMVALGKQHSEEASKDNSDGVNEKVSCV
Method in brief: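 Cellular functional antagonist assay in HEK293 cells stably expressing human 5-HT2A receptor, run externally. Inhibition of control agonist response (serotonin 100 nM) measured with compound at 10^-6 M.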

[3] = biological target: D(3) dopamine receptor (Homo sapiens) (UniProt P35462); test: […] human dopamine D3 receptor expressed in CHO cells assessed as inhibition of dopamine-induced cAMP level at 1 uM after 30 mins by HTRF method; assay type: cell-based
D(3) dopamine receptor (Homo sapiens), sequence (P35462 whole entry): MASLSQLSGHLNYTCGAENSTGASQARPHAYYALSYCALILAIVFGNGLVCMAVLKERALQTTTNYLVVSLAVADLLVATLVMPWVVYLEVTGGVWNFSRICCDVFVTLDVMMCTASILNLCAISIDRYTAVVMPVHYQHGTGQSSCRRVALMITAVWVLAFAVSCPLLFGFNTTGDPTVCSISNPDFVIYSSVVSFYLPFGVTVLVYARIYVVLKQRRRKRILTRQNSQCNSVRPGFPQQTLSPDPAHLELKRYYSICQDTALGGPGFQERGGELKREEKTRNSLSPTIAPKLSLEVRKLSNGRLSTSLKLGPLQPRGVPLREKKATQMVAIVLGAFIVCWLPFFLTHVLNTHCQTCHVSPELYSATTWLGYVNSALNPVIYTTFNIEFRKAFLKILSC

Mus musculus [4] = test: Antidepressant-like activity in ip dosed Swiss albino mouse assessed as reduction in immobility time dosed 60 mins before test measured after 6 mins by forced swim test; assay type: functional; settings: read-out: MED
Method in brief: (§1)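 Male Swiss albino mice (22–26 g), 7–12 per dose. Compounds dissolved in distilled water and given ip 60 min before test. Each mouse placed for 6 min in a glass cylinder with 10 cm of water at 23–25 °C. Immobility (floating with minimal movement) scored over the last 4 min by a blinded observer. One-way ANOVA with Bonferroni.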

Mus musculus [5] = test: Antidepressant-like activity in Swiss albino mouse assessed as reduction in immobility time at 0.312 to 1.25 mg/kg, ip dosed 60 mins before test measured after 6 mins by forced swim test; assay type: functional, organism-based; method in brief: as §1
Mus musculus [6] = test: Toxicity in Swiss albino mouse assessed as effect on spontaneous locomotor activity at 0.312 to 1.25 mg/kg, ip dosed 60 mins before test measured after 2 to 6 mins; assay type: organism-based; settings: in vivo
Mus musculus [7] = test: Toxicity in Swiss albino mouse assessed as effect on spontaneous locomotor activity at 1.25 to 5 mg/kg, ip dosed 60 mins before test measured after 2 to 6 mins; assay type: organism-based; settings: in vivo
Mus musculus [8] = test: Antidepressant-like activity in Swiss albino mouse assessed as reduction in immobility time at 1.25 to 5 mg/kg, ip dosed 60 mins before test measured after 6 mins by forced swim test; assay type: functional, organism-based; method in brief: as §1

SMILES: Cn1cc(S(=O)(=O)N(CC2CC2)C2CCN(CCOc3ccccc3-c3ccccc3)CC2)cn1
- Activity (Mus musculus [1]): Non-toxic
- inhibition [2]: 94%
- inhibition [3]: > 91%
- minimal effective dose (Mus musculus [4]): 1.25 mg/kg

SMILES: CN(C1CCN(CCOc2ccccc2C(C)(C)C)CC1)S(=O)(=O)c1cnn(C)c1
- Activity (Mus musculus [5]): Active
- Activity (Mus musculus [6]): Non-toxic

SMILES: Cn1cc(S(=O)(=O)N(CC2CC2)C2CCN(CCOc3ccccc3C(C)(C)C)CC2)cn1
- Activity (Mus musculus [1]): Non-toxic
- minimal effective dose (Mus musculus [4]): 1.25 mg/kg

SMILES: CN(C1CCN(CCOc2ccccc2-c2ccccc2)CC1)S(=O)(=O)c1cnn(C)c1
- Activity (Mus musculus [7]): Non-toxic
- inhibition [2]: 85%
- inhibition [3]: > 91%
- Activity (Mus musculus [8]): Active
